Reference: ChEMBL document CHEMBL2401636, “Investigation of the noncovalent binding mode of covalent proteasome inhibitors around the transition state by combined use of cyclopropylic strain-based conformational restriction and computational modeling” (J Med Chem, 2013)

Columns and labels:
KB = assay: Cytotoxicity against human KB cells after 72 hrs; type: functional, cell-based
[1] = Inhibition of chymotrypsin-like activity of human 20S proteasome using succinyl-Leu-Leu-Val-Tyr-4-methylcoumaryl-7-amide as substrate after 60 mins by fluorescence assay
[2] = Cytotoxicity against human HS-Sultan cells after 72 hrs; type: functional, cell-based
HCT-116 = assay: Cytotoxicity against human HCT116 cells after 72 hrs; type: functional, cell-based; conditions: HCT-116, 72 h
[3] = Half life in human AB serum at 23 mM by RP-HPLC analysis; type: ADME, cell-free
Outline: (§1)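 Water-soluble analogues incubated at 37 °C in 0.1 M TEAA buffer, pH 7.4, or in human AB serum. Compound remaining was followed over time by HPLC, and the half-life was derived. Buffer half-lives are given in hours and serum half-lives in minutes.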

[4] = Half life in TEAA buffer at 7.5 mM by RP-HPLC analysis; type: physicochemical; outline: as §1
[5] = Inhibition proteasome (unknown origin); set-up: species or system Homo sapiens

CC[C@H](C)[C@@H]1C(=O)O[C@H]1C(=O)N[C@H]1C[C@H]1C[C@@H](CCc1ccccc1)NC(=O)[C@H](C)NC(=O)OCc1ccccc1
IC50 (KB): 2600 nM
IC50 [1]: 5.7 nM
IC50 [2]: 870 nM

CC[C@H](C)[C@@H]1C(=O)O[C@H]1C(=O)N[C@H]1C[C@H]1C[C@@H](CCc1ccccc1)NC(=O)c1ccc2ccccc2c1
IC50 [1]: 33 nM

CC[C@H](C)[C@@H]1C(=O)O[C@H]1C(=O)N[C@H]1C[C@H]1C[C@@H](CCc1ccccc1)NC(=O)[C@H](C)NC(=O)c1ccc2ccccc2c1
IC50 [1]: 10 nM

CC[C@H](C)[C@@H]1C(=O)O[C@H]1C(=O)N[C@H]1C[C@H]1[C@@H](C)[C@@H](CCc1ccccc1)NC(=O)[C@H](C)NC(=O)c1ccc2ccccc2c1
IC50 [1]: 42 nM

CC[C@H](C)[C@@H]1C(=O)O[C@H]1C(=O)N[C@H]1C[C@H]1[C@@H](C)[C@@H](CCc1ccccc1)NC(=O)[C@H](C)NC(=O)OCc1ccccc1
IC50 (HCT-116): 630 nM
IC50 (KB): 1700 nM
IC50 [1]: 47 nM
IC50 [2]: 310 nM

CC[C@H](C)[C@@H]1C(=O)O[C@H]1C(=O)N[C@H]1C[C@H]1[C@@H](C)[C@@H](CCc1ccccc1)NC(=O)c1ccc2ccccc2c1
IC50 [1]: 140 nM

CC[C@H](C)[C@@H]1C(=O)O[C@H]1C(=O)N[C@H]1C[C@H]1[C@H](C)[C@@H](CCc1ccccc1)NC(=O)[C@H](C)NC(=O)OCc1ccccc1
IC50 (HCT-116): > 10000 nM
IC50 (KB): > 10000 nM
IC50 [1]: 280 nM
IC50 [2]: 1800 nM

CC[C@H](C)[C@@H]1C(=O)O[C@H]1C(=O)N[C@H]1C[C@H]1[C@H](C)[C@@H](CCc1ccccc1)NC(=O)c1ccc2ccccc2c1
IC50 [1]: 750 nM

CC[C@H](C)[C@@H]1C(=O)O[C@H]1C(=O)N[C@H]1C[C@H]1[C@H](C)[C@@H](CCc1ccccc1)NC(=O)[C@H](C)NC(=O)c1ccc2ccccc2c1
IC50 [1]: 630 nM

CC[C@H](C)[C@@H]1C(=O)O[C@H]1C(=O)N[C@H]1C[C@H]1[C@@H](C)[C@@H](CCc1ccccc1)NC(=O)[C@H](C)N
half-life at 23000 µM [3]: 4.2 min
half-life at 7500 µM [4]: 14 h

CC[C@H](C)[C@@H]1C(=O)O[C@H]1C(=O)N[C@H]1C[C@H]1[C@H](C)[C@@H](CCc1ccccc1)NC(=O)[C@H](C)N
half-life at 23000 µM [3]: 4.7 min
half-life at 7500 µM [4]: 21 h

CC[C@H](C)[C@@H]1C(=O)O[C@H]1C(=O)N[C@H]1C[C@H]1C[C@@H](CCc1ccccc1)NC(=O)[C@H](C)N (mixture of isomers)
half-life at 23000 µM [3]: 2.3 min
half-life at 7500 µM [4]: 10 h

CC[C@H](C)[C@@H]1C(=O)O[C@H]1C(=O)N[C@H]1C[C@H]1C[C@H](NC(=O)[C@H](C)N)C(=O)O [BELACTOSIN A]
IC50 [1]: 1440 nM
IC50 [5]: 304 nM
